From PubChem BioAssay
GPR7 antag – human neuropeptides B/W receptor 1 antagonism | P48145 | GPR7-expressing cells, fluorescence antagonist assay | inhibition, % at 4.4 µM | 290,000 compounds, 1.1% hits; in the data active means inhibition above about 16%, passing the limit was not always enough;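 further: cells stimulated with the agonist NPW; 0% = agonist with vehicle and 100% = vehicle without agonist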
Target sequence (P48145 whole entry, looked up): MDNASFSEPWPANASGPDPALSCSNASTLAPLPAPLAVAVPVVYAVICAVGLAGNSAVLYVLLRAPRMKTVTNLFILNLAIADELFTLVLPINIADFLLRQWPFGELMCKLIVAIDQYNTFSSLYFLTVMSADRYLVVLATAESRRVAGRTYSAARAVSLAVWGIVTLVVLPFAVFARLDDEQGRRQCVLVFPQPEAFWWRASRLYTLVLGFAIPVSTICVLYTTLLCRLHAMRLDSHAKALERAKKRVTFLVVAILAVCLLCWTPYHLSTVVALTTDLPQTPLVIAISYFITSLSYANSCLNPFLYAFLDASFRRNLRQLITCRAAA
OX1R antag-1 – blocks the human orexin 1 receptor; AID 485270; inhibition, % at 6.6 µM; 330,000 compounds, 1.8% hits; OX1R-expressing cells, FRET antagonist read-out; in the data active means inhibition mostly above about 38%, no sharp cut-off; inactive means mostly below about 40%;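 further: 0% = agonist challenge alone and 100% = reference antagonist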
OX1R antag-2 – antagonists of human orexin 1 receptor. 330,000 compounds, 0.43% hits. O43613. AID 434989. inhibition, % at 5 µM. CHO/OX1R cells, Fluo-8 calcium fluorescence, orexin A;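 active means inhibition above its plate's threshold, mean inhibition of all tested compounds on the plate plus 3 SD, cut at about 37% in these data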;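 further: 0% = orexin A challenge wells and 100% = SB-334867-A antagonist wells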
CHO parental Ca – signal in parental CHO cells, OX1R antagonist counter-screen. 330,000 compounds, 0.63% hits. parental CHO-K1, ATP-induced calcium, Fluo-8 fluorescence. inhibition, % at 5.6 µM;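 active means inhibition above that plate's mean sample inhibition plus 3 SD, cut at about 26% in these data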;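 further: 0% = ATP-challenged DMSO wells and 100% = DMSO wells without ATP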
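Measured by: calcium-sensitive Fluo-8 fluorescence / Test system: CHO parental line / Controls: ATP-challenged DMSO wells low, unchallenged DMSO wells high / Measure: % inhibition / Compound: single nominal dose of 5.6 µM per compound / Replicates: single well per compound, no replicates / Reagent: ATP as calcium-mobilizing challenge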
TAAR1 antagonist – human TAAR1 antagonism. Q96RJ0. CHO RD-HGA16 TAAR1, Fluo-8 calcium fluorescence, antagonist. inhibition, % at 3 µM. 360,000 compounds, 1.5% hits;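 active means inhibition above a per-plate cutoff, the mean inhibition of test compounds on that plate plus 3 SD, cut at about 49% in these data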;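 further: 0% = DMSO plus EC80 beta-PEA response and 100% = DMSO alone without agonist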
Target sequence (Q96RJ0 whole entry, looked up): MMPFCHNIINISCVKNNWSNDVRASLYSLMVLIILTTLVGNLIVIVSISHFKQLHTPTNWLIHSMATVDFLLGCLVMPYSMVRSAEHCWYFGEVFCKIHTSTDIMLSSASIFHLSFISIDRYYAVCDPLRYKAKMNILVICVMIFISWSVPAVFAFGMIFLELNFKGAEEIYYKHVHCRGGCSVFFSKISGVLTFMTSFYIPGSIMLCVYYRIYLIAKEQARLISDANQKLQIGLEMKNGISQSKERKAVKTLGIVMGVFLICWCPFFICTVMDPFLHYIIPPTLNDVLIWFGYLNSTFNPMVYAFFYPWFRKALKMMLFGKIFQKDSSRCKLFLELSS
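Material: RD-HGA16 CHO cells with stable hTAAR1 and Gα16; Dosing: single nominal final test compound concentration of 3 µM; Schedule: seeding 17-24 h prior, 75-min 37 °C, 30-min RT dye loading; Detection: kinetic Fluo-8 calcium fluorescence measurement; Measure: % inhibition from peak post-agonist over basal fluorescence ratio; Benchmarks: vehicle and agonist controls.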
TAAR1 agonist – agonists of human TAAR1; 360,000 compounds, 0.99% hits; Q96RJ0; activation, % at 3 µM; CHO RD-HGA16 TAAR1, Fluo-8 calcium fluorescence; vehicle wells 0%, saturating PEA agonist 100%;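 active means activation above the mean activation of all test compounds in the run plus 3 SD, cut at about 38% in these data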
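System: CHO-derived RD-HGA16 cells with stable Gα16 and human TAAR1 / Times: 17-24 h plating, Fluo-8 75 min 37 °C, 30 min RT / Technique: calcium-sensitive Fluo-8 signal, excitation 470-495, emission 515-575 nm / Measure: % activation relative to PEA EC100 response / Benchmarks: DMSO and PEA EC100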
OX1R Ca confirm – confirmation of human orexin 1 receptor antagonists; shares compounds with OX1R antag-2; CHO/OX1R cells, orexin A calcium Fluo-8 fluorescence; inhibition, % at 5 µM; 1,100 compounds, 38% hits; in the data active means inhibition above about 29%;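 further: 0% = agonist challenge alone and 100% = reference antagonist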
CHO Ca triplic – counter-screen for OX1R antagonists: effect in parental CHO cells | shares compounds with OX1R antag-2 | parental CHO-K1, ATP-induced calcium, Fluo-8 fluorescence | inhibition, % at 5.6 µM | 1,100 compounds, 9.3% hits | AID 492965;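 active means inhibition above a per-plate limit, the mean inhibition of that plate's test compounds plus 3 SD, cut at about 25% in these data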;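 further: 0% = ATP challenge with DMSO and 100% = DMSO without ATP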
An asterisk follows results filed as active; x = not tested or not shown. Sampled rows, rich in hits. Any-hit rate of the full collection: about 4.5%.

SMILES	GPR7 antag	OX1R antag-1	OX1R antag-2	CHO parental Ca	TAAR1 antagonist	TAAR1 agonist	OX1R Ca confirm	CHO Ca triplic
NCCCC[C@@H]1NC(=O)[C@H](CCC(=O)O)NC(=O)c2cc([N+](=O)[O-])cc(I)c2SC[C@@H](C(=O)NCC(N)=O)NC1=O	-10	42	-3	1	2	0	x	x
C/C(CCC(C)C)=N\Nc1ccc(S(N)(=O)=O)cc1[N+](=O)[O-]	-14	25	-16	-8	14	-3	x	x
COc1ccc(NC(=O)c2cc(-c3ccccc3)on2)cc1OC	-4	14	-9	-11	5	6	x	x
O=S(=O)(NC1CCSc2ccccc21)c1ccc(Cl)nc1 (stereo unspecified)	-8	18	52*	-7	11	-2	7	-13
Cc1noc(/C=C/c2ccc(-c3ccccc3Cl)o2)c1[N+](=O)[O-]	8	8	29	21	x	x	74*	43*
COc1ccc(NC(=O)c2cccc(NC(=O)c3ccccc3)c2)cc1	12	17	-12	-19	23	6	x	x
CC(=O)c1ccc(NC(=O)c2ccc3nc(-c4ccco4)c(-c4ccco4)nc3c2)cc1	-1	36	-29	-2	x	x	x	x
N=c1c2ccccc2nc2n1CCCCC2	x	x	x	x	-2	0	x	x
Cc1ccc(NC(=O)[C@@H](Cc2ccccc2)NC(=O)[C@H]2O[C@@H](n3ccc(=O)[nH]c3=O)[C@H](O)[C@@H]2O)cc1C	x	x	x	x	-17	0	x	x
CCCCCCCn1c2c(c(=N)c3ccccc31)CCC2	53*	4	30	22	-1	5	14	38*
O=C(NCc1ccccc1Cl)c1ccc(S(=O)(=O)N2CCCC2)cc1	x	11	-18	-10	12	-3	x	x
C=CCc1cc(/C=C2/NC(=O)NC2=O)cc(OCC)c1O	3	13	-20	-8	0	10	x	x
CCCNC(=O)C1(C)CCCN(C(=O)c2cccc(C(F)(F)F)c2)C1 (stereo unspecified)	x	x	x	x	-15	3	x	x
NS(=O)(=O)c1cccc(NC(=O)CSc2n[nH]c(-c3ccccc3Br)n2)c1	x	x	x	x	10	2	x	x
COc1ccc2c(c1)CC(N1CCN(C)CC1)c1cc(OC)ccc1S2 (stereo unspecified)	x	16	45*	19	1	17	21	11
COc1ccc(COC(=O)c2cccc(S(=O)(=O)N3CCN(C(C)=O)CC3)c2)cc1	x	28	29	14	11	9	11	1
O=C1CC(NCc2ccccc2F)C(=O)N1c1ccccc1 (stereo unspecified)	-2	1	43*	5	14	10	-2	-4
CCC(NC(=O)c1cc(COc2cc(C)c(Cl)c(C)c2)on1)c1ccncc1 (stereo unspecified)	17	17	42*	17	35	43*	27	7
COC(=O)Cc1nnn2c1[C@@H](C)[C@@H](c1ccccc1Br)OC[C@H](C)C2	x	x	x	x	-17	0	x	x
COc1ccc(C2(O)CN(c3ccc(C)cc3)C3=[N+]2CCCC3)cc1 (stereo unspecified)	-6	21	-4	-7	5	5	x	x
COC(=O)N/N=C/c1cn(CCOc2ccccc2)c2ccccc12	-7	51	-18	-11	25	11	x	x
Cc1ccc(Nc2nc3ccccc3nc2Nc2c(C)n(C)n(-c3ccccc3)c2=O)cc1	-4	14	57*	-3	4	0	3	4
COC(=O)C1=C(C)N(C)C(=NCc2cccc(C(F)(F)F)c2)NC1c1ccccc1 (stereo unspecified)	x	x	x	x	-3	8	x	x
N#Cc1ccccc1NC(=O)C(=O)NCC1CCCN1S(=O)(=O)c1cccs1 (stereo unspecified)	x	29	17	-7	24	5	21	-9
COC(=O)CN1C(=O)[C@H]2[C@@H](/C=C/c3ccccc3)N3C(=O)CN(Cc4ccc(-c5ccccc5)cc4)C(=O)[C@@]3(C)[C@H]2C1=O	x	3	-42	-33	-6	0	x	x
SMILES	GPR7 antag	OX1R antag-1	OX1R antag-2	CHO parental Ca	TAAR1 antagonist	TAAR1 agonist	OX1R Ca confirm	CHO Ca triplic
CCCCNc1ccc(C(F)(F)F)cc1S(=O)(=O)NCCc1ccc(F)cc1	x	8	47	12	50*	0	-7	-9
COc1ccc(-c2csc(C(C)(O)c3cccc(F)c3)n2)cc1 (stereo unspecified)	x	x	x	x	29	0	x	x
CCCc1c(Cc2cccc(F)c2)ncn1Cc1cccc(-c2ccccc2)c1	x	x	x	x	-1	3	x	x
O=S(=O)(c1ccc(Br)s1)N1CCN(CCc2ccccc2)CC1	x	0	-21	-18	11	10	x	x
N#Cc1c(NC(=O)CSc2nc(N)cc(=O)[nH]2)sc2c1CCCC2	1	39	25	8	19	0	7	8
CCCC(=O)c1ccc2c(c1)OCCO2	0	14	-5	17	-1	5	x	x
CCOc1cc2c(cc1/C=C/c1noc(C)c1[N+](=O)[O-])OC(C)C2 (stereo unspecified)	6	21	26	18	19	18	51*	44*
COc1cccc(-c2csc(N3CCN(C(=O)Nc4ccc(Cl)cc4)CC3)n2)c1	5	30	32	7	58*	10	16	7
O=C(CSc1nc2ccccc2[nH]1)Nc1ccccc1N1CCOCC1	-14	75	38	-1	-16	7	35*	-9
CCCC(=O)N(CCN1CCOCC1)c1nc2c(F)cc(F)cc2s1	3	8	-7	-10	-32	0	x	x
CCN1CCN(CCCNC(=O)c2ccc3c(Cl)c4c(nc3c2)CCCC4)CC1	-12	20	-22	-21	-26	-2	x	x
Cc1oc(-c2cccc3ccccc23)nc1CN1CCN(c2ncnc3ccccc23)CC1	0	30	34	12	57*	11	20	-10
Cc1ccc(C(C#N)c2ccc(C(=O)c3ccc(F)cc3)cc2)cc1 (stereo unspecified)	2	43	33	29	41	8	1	9
CCOc1ccc(Cc2n[nH]c(=S)n2Cc2ccccc2)cc1	-8	9	-15	-3	-7	3	x	x
CC(=O)Nc1nnc(-c2ccc3c(c2)CCCC3)o1	-4	7	-21	-5	15	-1	x	x
c1ccc(Cn2nnnc2C(c2cccs2)N2CCCCCC2)cc1 (stereo unspecified)	-10	9	38	4	48	18	-15	-13
